Inhibition and Ki data for 31 molecules are collected here from ChEMBL document CHEMBL3414467, “Exploring the 7-oxo-thiazolo[5,4-d]pyrimidine core for the design of new human adenosine A3 receptor antagonists. Synthesis, molecular modeling studies and pharmacological evaluation” (Eur J Med Chem, 2015).

Assay [1] has as its target T1, Adenosine receptor A1 (Homo sapiens) (UniProt P30542).
T1 sequence (whole entry): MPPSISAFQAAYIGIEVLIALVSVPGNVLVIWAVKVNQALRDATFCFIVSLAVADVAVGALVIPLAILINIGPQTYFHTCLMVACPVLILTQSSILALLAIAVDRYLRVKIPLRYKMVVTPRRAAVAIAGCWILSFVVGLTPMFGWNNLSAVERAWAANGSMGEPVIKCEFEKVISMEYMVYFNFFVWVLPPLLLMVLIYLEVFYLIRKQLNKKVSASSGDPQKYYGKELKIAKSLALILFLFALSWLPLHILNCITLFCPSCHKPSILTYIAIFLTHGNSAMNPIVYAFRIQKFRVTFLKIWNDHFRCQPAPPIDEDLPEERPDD
Put plainly: Displacement of [3H]DPCPX from human adenosine A1 receptor expressed in CHO cell membranes at 1 uM incubated for 120 mins by scintillation counting method. The essentials: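 Membranes from hA1-CHO cells (50 μg protein/assay), pretreated with adenosine deaminase 2 IU/mL, 30 min at 37 °C. Incubated with 1 nM [3H]DPCPX in 50 mM Tris HCl pH 7.4 for 120 min at 25 °C. Nonspecific binding defined with 1 μM DPCPX. Test compounds at 1 μM, reported as percent inhibition. Separation by GF/B filtration; read by scintillation counting.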
For orientation: Loss of bound radioactivity is the signal in a displacement assay; it reports binding, not function.

Assay [2] concerns the target Adenosine receptor A2a (Homo sapiens) (UniProt P29274). Put plainly: Displacement of [3H]ZM241385 from human adenosine A2A receptor expressed in CHO cell membranes at 1 uM incubated for 60 mins by scintillation counting method. The essentials:
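Membranes from hA2A-CHO cells (50 μg protein/assay), deaminase-treated. Incubated with 1 nM [3H]ZM241385 in 50 mM Tris HCl, 10 mM MgCl2, pH 7.4 for 60 min at 4 °C. Nonspecific binding defined with 1 μM ZM241385. Test compounds at 1 μM, reported as percent inhibition. Filter separation; scintillation counting.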

The target in assay [3] is T2, Adenosine receptor A3 (Homo sapiens) (UniProt P0DMS8).
T2 sequence (whole entry): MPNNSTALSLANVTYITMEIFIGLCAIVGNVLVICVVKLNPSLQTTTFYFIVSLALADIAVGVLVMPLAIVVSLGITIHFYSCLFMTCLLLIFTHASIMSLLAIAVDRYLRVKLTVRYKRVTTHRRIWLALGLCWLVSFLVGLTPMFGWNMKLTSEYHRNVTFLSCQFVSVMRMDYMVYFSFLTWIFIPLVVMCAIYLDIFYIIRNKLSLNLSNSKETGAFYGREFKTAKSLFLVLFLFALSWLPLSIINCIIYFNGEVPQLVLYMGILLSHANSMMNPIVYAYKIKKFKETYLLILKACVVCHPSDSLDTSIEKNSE
Put plainly: Displacement of [125I]AB-MECA from human adenosine A3 receptor expressed in CHO cell membranes at 1 uM incubated for 120 mins by scintillation counting method. In short, it runs like this: (§1)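 Membranes from hA3-CHO cells (50 μg protein/assay), pretreated with 2 IU/mL adenosine deaminase. Incubated with 0.5 nM [125I]AB-MECA in 50 mM Tris HCl, 10 mM MgCl2, 1 mM EDTA, pH 7.4, with six to eight compound concentrations; percent inhibition taken at 1 μM. Ki from IC50 by Cheng–Prusoff, means of four assays in duplicate.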

In assay [4] the target is T3, Adenosine receptor A2b (Homo sapiens) (UniProt P29275).
T3 sequence (whole entry): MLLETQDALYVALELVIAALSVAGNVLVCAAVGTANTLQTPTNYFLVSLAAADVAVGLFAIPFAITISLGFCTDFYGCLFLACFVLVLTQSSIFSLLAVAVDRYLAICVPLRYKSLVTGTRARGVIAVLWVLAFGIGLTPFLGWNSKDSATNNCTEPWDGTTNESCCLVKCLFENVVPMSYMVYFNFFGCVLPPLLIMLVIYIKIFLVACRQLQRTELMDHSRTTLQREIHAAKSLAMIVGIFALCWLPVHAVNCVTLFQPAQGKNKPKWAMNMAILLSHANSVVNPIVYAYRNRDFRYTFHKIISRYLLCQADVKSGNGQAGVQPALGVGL
Put plainly: Antagonist activity against human adenosine A2B receptor expressed in CHO cells assessed as inhibition of NECA-induced cAMP production at 1 uM by scintillation counting method. Format: functional, cell-based. The essentials:
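hA2B-transfected CHO cells (1 × 10⁶ cells/assay) in buffered saline-glucose medium with 2 IU/mL adenosine deaminase and Ro 20-1724, preincubated 10 min at 37 °C, stimulated with 200 nM NECA; test compounds at 1 μM, reported as percent inhibition. Stopped with cold 6% TCA, ether-extracted; cAMP measured by competition binding with [3H]cAMP and beef adrenal binding protein.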

For another assay, the target named is T4, Adenosine receptor A3 (Homo sapiens, UniProt P0DMS8).
T4 sequence (P0DMS8 whole entry): T2 sequence (whole entry)
Put plainly: Displacement of [125I]AB-MECA from human adenosine A3 receptor expressed in CHO cell membranes incubated for 120 mins by scintillation counting method. The essentials: as §1

As a reminder, the inhibition is the drop in the measured response relative to a control, in per cent. Broadly, the Ki is a dissociation constant, usually derived from enzyme kinetics or from competition with a known ligand. A lower Ki goes with higher affinity.

Adenosine receptor A2a (Homo sapiens), sequence (P29274 whole entry): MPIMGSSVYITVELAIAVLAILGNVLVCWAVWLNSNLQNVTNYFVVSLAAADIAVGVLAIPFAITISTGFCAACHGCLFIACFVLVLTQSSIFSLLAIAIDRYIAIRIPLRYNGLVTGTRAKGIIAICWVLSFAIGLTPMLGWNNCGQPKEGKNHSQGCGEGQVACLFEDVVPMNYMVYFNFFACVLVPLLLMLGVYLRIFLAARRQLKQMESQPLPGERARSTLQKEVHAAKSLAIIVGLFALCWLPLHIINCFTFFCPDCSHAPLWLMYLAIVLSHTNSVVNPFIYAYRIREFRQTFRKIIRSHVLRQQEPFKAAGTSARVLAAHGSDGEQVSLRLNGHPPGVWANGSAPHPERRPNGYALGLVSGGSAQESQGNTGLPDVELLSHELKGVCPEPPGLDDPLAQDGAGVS

On to `CCOc1nc(C)nc2sc(-c3ccc(C)cc3)nc12`, for which the inhibition in assay [1] was determined as 1%; in assay [2] it was 1%; in assay [3] it was 5%; in assay [4], 1%.

For the molecule `Cc1ccc(-c2nc3c(=O)[nH]c(C)nc3s2)cc1`, the inhibition in assay [1] was 17%; in assay [2], 2%; in assay [4] it was 3%. This molecule also showed a Ki at Adenosine receptor A3 of 33 nM.

Consider `Cc1nc2sc(-c3ccncc3)nc2c(=O)[nH]1`, for which the inhibition was 1% in assay [1], 1% in assay [2], 15% in assay [3] and 1% in assay [4].

In the case of `Cc1nc2sc(-c3ccc(F)cc3)nc2c(=O)[nH]1`, the inhibition in assay [1] is 1%; in assay [2], 15%; in assay [4], 17%. Besides, the Ki on Adenosine receptor A3 is 107 nM.

In the case of `CCOc1nc(C)nc2sc(-c3ccccc3)nc12`, the inhibition was determined as 11% in assay [1], 1% in assay [2], 6% in assay [3] and 1% in assay [4].

As to `Cc1ccc(Nc2nc3c(=O)[nH]c(C)nc3s2)cc1`, the inhibition in assay [1] amounted to 20%; in assay [2] it was 18%; in assay [3] it was 47%; in assay [4] it was 1%.

On to `COc1ccc(-c2nc3c(=O)[nH]c(C)nc3s2)cc1`, for which the inhibition was found to be 10% in assay [1], 1% in assay [2] and 3% in assay [4]. Besides, the affinity on Adenosine receptor A3 corresponds to a Ki of 38 nM.

For `Cc1cccc(-c2nc3c(=O)[nH]c(C)nc3s2)c1`, the figures for the inhibition in assay [1], in assay [2] and in assay [4] were 1%, 31% and 1%, respectively. The same molecule returned a Ki on Adenosine receptor A3 of 384 nM.

Regarding `CCOc1nc(C)nc2sc(-c3ccc(Cl)cc3)nc12`, the inhibition in assay [1] amounted to 6%; in assay [2] it was 9%; in assay [3], 10%; in assay [4], 1%.

As to `Cc1cccc(Nc2nc3c(=O)[nH]c(C)nc3s2)c1`, the results for the inhibition in assay [1], in assay [2] and in assay [4] were 12%, 8% and 1%, respectively. On Adenosine receptor A3, the Ki was 450 nM.

For `Cc1nc2sc(Nc3ccccc3)nc2c(=O)[nH]1`, the inhibition in assay [1] stood at 24%; in assay [2] it was 14%; in assay [3], 45%; in assay [4], 1%.

Regarding `Cc1nc2sc(-c3ccco3)nc2c(=O)[nH]1`, the inhibition in assay [1] is 37%; in assay [2] it was 1%; in assay [3] it was 20%; in assay [4], 2%.

`Cc1nc2sc(-c3cccc(F)c3)nc2c(=O)[nH]1`: the inhibition in assay [1], in assay [2] and in assay [4] was 1% each time. The same molecule yielded a Ki on Adenosine receptor A3 of 109 nM.

With `Cc1nc2sc(-c3cccc(Cl)c3)nc2c(=O)[nH]1`, the inhibition is 24% in assay [1], 10% in assay [2] and 1% in assay [4]. The Ki on Adenosine receptor A3 turned out to be 826 nM.

Take `COc1cccc(Nc2nc3c(=O)[nH]c(C)nc3s2)c1`: the inhibition in assay [1] was 8%; in assay [2] it was 1%; in assay [4], 1%. The same molecule yielded a Ki at Adenosine receptor A3 of 113 nM.

In the case of `Cc1nc2sc(-c3cccnc3)nc2c(=O)[nH]1`, the inhibition came to 1% in assay [1], 1% in assay [2], 33% in assay [3] and 1% in assay [4].

`CCOc1nc(C)nc2sc(Nc3ccccc3)nc12`: the inhibition in assay [1] was found to be 2%; in assay [2], 3%; in assay [3], 45%; in assay [4], 1%.

Take `Cc1nc2sc(-n3cccc3)nc2c(=O)[nH]1`: the inhibition in assay [1] came out at 1%; in assay [2] it was 9%; in assay [4] it was 3%. For the same molecule, the affinity on Adenosine receptor A3, expressed as Ki, was 227 nM.

For the molecule `Cc1nc2sc(-n3ccnc3)nc2c(=O)[nH]1`, the inhibition in assay [1] was 1%; in assay [2], 1%; in assay [3], 8%; in assay [4], 1%.

As to `Cc1nc2sc(-c3cccs3)nc2c(=O)[nH]1`, the inhibition amounted to 4% in assay [1], 1% in assay [2] and 1% in assay [4]. This molecule also had an inhibition constant Ki on Adenosine receptor A3 of 248 nM.

For `Cc1nc2sc(Nc3cccc(Cl)c3)nc2c(=O)[nH]1`, the inhibition came to 44% in assay [1], 21% in assay [2], 48% in assay [3] and 1% in assay [4].

For `Cc1nc2sc(Nc3ccc(Cl)c(Cl)c3)nc2c(=O)[nH]1`, the inhibition in assay [1] was 30%; in assay [2], 16%; in assay [3] it was 25%; in assay [4], 1%.

Regarding `CCOc1nc(C)nc2sc(Nc3cccc(OC)c3)nc12`, the inhibition in assay [1] was 3%; in assay [2], 25%; in assay [4], 1%. At Adenosine receptor A3, this molecule gave a Ki of 110 nM.

On to `Cc1nc2sc(-c3ccc(C(F)(F)F)cc3)nc2c(=O)[nH]1`, for which the inhibition in assay [1] came to 1%; in assay [2], 37%; in assay [3] it was 32%; in assay [4], 1%.

Consider `Cc1nc2sc(-c3ccc(O)cc3)nc2c(=O)[nH]1`, for which the inhibition is 1% in assay [1], 1% in assay [2], 15% in assay [3] and 1% in assay [4].

With `Cc1nc2sc(-c3cccc(C(F)(F)F)c3)nc2c(=O)[nH]1`, the inhibition in assay [1] stood at 1%; in assay [2], 15%; in assay [3], 15%; in assay [4], 17%.

For the molecule `COc1cccc(-c2nc3c(=O)[nH]c(C)nc3s2)c1`, the inhibition in assay [1] turned out to be 1%; in assay [2] it was 12%; in assay [3], 28%; in assay [4], 4%.

As for `Cc1nc2sc(Cc3ccccc3)nc2c(=O)[nH]1`, the inhibition turned out to be 11% in assay [1], 1% in assay [2] and 1% in assay [4]. For the same molecule, on Adenosine receptor A3, the inhibition constant (Ki) amounted to 427 nM.

Take `Cc1nc2sc(Nc3ccc(Cl)cc3)nc2c(=O)[nH]1`: the inhibition in assay [1] worked out at 33%; in assay [2] it was 18%; in assay [3], 49%; in assay [4], 1%.

Regarding `Cc1nc2sc(-c3ccc(C(=O)O)cc3)nc2c(=O)[nH]1`, the inhibition in assay [1], in assay [2], in assay [3] and in assay [4] was 1% throughout.

In the case of `COc1ccc(Nc2nc3c(=O)[nH]c(C)nc3s2)cc1`, the inhibition in assay [1] turned out to be 1%; in assay [2] it was 1%; in assay [3], 36%; in assay [4], 1%.
